# Assay results collected from several papers.
# Lines come from different studies, so protocols differ.
# Target: Inhibitor of nuclear factor kappa-B kinase subunit epsilon (IKBKE, Homo sapiens, UniProt Q14164)
# One construct used (Q14164 1-716): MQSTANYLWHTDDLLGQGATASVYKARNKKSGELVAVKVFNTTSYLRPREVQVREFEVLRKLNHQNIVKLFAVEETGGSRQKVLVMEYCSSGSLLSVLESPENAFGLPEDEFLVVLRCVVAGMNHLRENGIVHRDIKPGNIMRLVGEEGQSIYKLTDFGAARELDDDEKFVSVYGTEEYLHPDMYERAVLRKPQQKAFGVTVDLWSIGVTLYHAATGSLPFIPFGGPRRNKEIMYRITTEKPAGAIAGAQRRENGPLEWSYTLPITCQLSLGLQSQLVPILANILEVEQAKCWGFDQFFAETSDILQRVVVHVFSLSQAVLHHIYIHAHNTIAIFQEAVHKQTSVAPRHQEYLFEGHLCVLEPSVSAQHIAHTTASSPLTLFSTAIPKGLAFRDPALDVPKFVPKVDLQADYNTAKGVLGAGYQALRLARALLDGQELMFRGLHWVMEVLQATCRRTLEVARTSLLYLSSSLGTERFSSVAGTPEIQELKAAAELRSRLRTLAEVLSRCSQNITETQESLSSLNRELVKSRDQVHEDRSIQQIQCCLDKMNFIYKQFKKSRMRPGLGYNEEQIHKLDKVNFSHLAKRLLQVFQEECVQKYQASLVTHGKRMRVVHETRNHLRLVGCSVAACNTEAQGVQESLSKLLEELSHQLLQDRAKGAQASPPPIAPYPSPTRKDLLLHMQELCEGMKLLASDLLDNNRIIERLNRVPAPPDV
SMILES,test,setting,endpoint,value
C#Cc1cc(-c2cc(Nc3nc(N[C@@H](C)c4ccc(F)cn4)ncc3Cl)n[nH]2)ccc1C=O,"enzyme activity, inhibitor",0.2 µM,inhibition,14.7%
CC(C)S(=O)(=O)c1ccc2nccc(Nc3ccc4sc(C5CCCC5)nc4c3)c2c1,"enzyme activity, inhibitor",1 µM,activity vs control,113%
CO[C@@H]1[C@H](N(C)C(=O)c2ccccc2)C[C@H]2O[C@]1(C)n1c3ccccc3c3c4c(c5c6ccccc6n2c5c31)C(=O)NC4,"enzyme activity, inhibitor",1 µM,inhibition,97%
CCCCC(=O)Nc1ccc(-c2ccc3ncn(CCC)c(=O)c3c2)cn1,"binding, competition with immobilised ligand",0.5 µM,remaining binding,93%
Cc1ccc(NC(=O)c2ccnc(C(F)(F)F)c2)cc1-c1cc(OCCO)nc(N2CCOCC2)c1,binding,1 µM,remaining binding,94%
C=CC(=O)N1CCC([C@@H]2CCNc3c(C(N)=O)c(-c4ccc(Oc5ccccc5)cc4)nn32)CC1,"enzyme activity, inhibitor",1 µM,inhibition,1%
Cc1cc(O)c(-c2ccc([C@@H](C)CN(C)C)cc2)c2c1[nH]c(=O)c1sccc12,"enzyme activity, inhibitor",0.1 µM,inhibition,-7.74%
COc1ccc2[nH]c3c4[nH]c5ccc(OC)cc5c4c4c(c3c2c1)C(=O)NC4=O,binding,1 µM,remaining binding,48%
